High-throughput results from PubChem BioAssay.
SR-BI DiI inh – mouse SR-BI HDL lipid transfer inhibition | Q61009 | ldlA[mSR-BI] CHO cells, DiI-HDL uptake fluorescence, 3 h | inhibition, % at 12.5 µM | 320,000 compounds, 0.96% hits;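 active means mean replicate inhibition of at least 70% and a set share of replicates each scoring 70 or more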;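 further: 0% = median of neutral control wells and 100% = median of positive control wells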
CDK5 inh – CDK5/p35 (human) kinase inhibition; Recombinant CDK5/p35, ADP-Glo luminescence, 60 min; inhibition, % at 10 µM; 330,000 compounds, 0.01% hits; AID 488839;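 active means highest replicate inhibition of at least 50% and at least 75% of replicates reaching 50%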;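 further: plate controls were DMSO neutral control for no effect and GW8510 at 10 µM for full effect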
GSK3B inh – inhibitors of human GSK3beta kinase; P49841; GST-GSK3beta kinase, ADP-Glo luminescence, 60 min; active compounds read low; activity score (negative = inhibition), % at 10 µM; 300,000 compounds, 0.038% hits;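 active means more than half of replicate wells score below -50%, meaning over 50% inhibition versus plate controls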;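 further: 0% = median DMSO wells and -100% = median GW8510 positive control wells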
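Test system – GST-tagged human GSK3beta kinase, cell-free · Incubation – 60 min enzyme reaction, room temperature · Signal – ADP-Glo luminescence · Also added – peptide substrate and ATP at 25 µM · Controls – DMSO neutral wells and GW8510 at 20 µM as positive · Buffer or medium – Tris/MgCl2 kinase buffer · Measure – Luminescence-derived activity versus plate DMSO and GW8510 wells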
GSK3 alpha inh – blocks human GSK-3 alpha kinase; P49840; inhibition, % at 10 µM; ADP-Glo luminescence, 60 min; AID 2650; 320,000 compounds, 0.1% hits;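 active means more than half of replicates show inhibition above 20%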;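 further: GST-tagged GSK-3 alpha with peptide substrate and 25 µM ATP; 0% = DMSO neutral wells and 100% = GW8510 positive control wells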
Target sequence (P49840 whole entry, looked up): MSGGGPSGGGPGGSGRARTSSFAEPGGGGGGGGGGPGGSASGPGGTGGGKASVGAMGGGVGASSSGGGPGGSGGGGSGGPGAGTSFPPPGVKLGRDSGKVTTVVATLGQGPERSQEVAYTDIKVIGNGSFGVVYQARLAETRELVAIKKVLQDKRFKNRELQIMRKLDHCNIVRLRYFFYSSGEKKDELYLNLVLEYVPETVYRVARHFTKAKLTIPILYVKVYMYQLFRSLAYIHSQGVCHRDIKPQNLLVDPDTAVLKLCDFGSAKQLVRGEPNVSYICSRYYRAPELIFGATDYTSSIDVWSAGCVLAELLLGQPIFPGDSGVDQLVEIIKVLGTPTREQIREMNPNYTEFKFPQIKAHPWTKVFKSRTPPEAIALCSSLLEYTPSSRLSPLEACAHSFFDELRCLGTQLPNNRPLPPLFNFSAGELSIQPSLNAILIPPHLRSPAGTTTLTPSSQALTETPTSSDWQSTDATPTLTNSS
SR-BI DiI-HDL act – SR-BI HDL lipid transfer activation; CHO ldlA[mSR-BI] cells, DiI-HDL uptake fluorescence, 3 h; 100 = double the neutral-control signal; activation, % at 12.5 µM; 320,000 compounds, 0.096% hits; AID 504775;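 active means mean replicate activation of at least 60% and every replicate at or above 60%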;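 further: 0% = median plate neutral-control signal and 100% = twice that signal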
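Test system: SR-BI-overexpressing, LDLR-lacking CHO cells. Measured by: DiI fluorescence, bottom read. Medium: Ham's F12 with 0.5% BSA, HEPES 25 mM, pH 7.4. Timing: 3 h uptake period with compound, 37 °C.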
Active calls of the source: *; . = no result shown. In the library only some 1.1% were active in any assay of this set; here they are far more common.

SMILES	SR-BI DiI inh	CDK5 inh	GSK3B inh	GSK3 alpha inh	SR-BI DiI-HDL act
CCOc1ccc(-c2c(C(=O)N/N=C/c3ccc(OC(C)C)cc3)nnn2-c2nonc2N)cc1	77*	-2	2	-2	-77
COc1ccccc1/C=N/NC(=O)c1cccc(OC(F)(F)C(F)F)c1	.	2	2	-1	.
N#C/C(=C\C1=C(N2CCOCC2)C(=C\c2ccc(Cl)cc2)/CC1)C(=O)Nc1ccccc1F	37	-1	3	-1	-37
CCOC(=O)c1c(NC(C)=O)sc2c(OCC(O)CN(CC)CC)c(Br)ccc12 (configuration not stated)	83*	-1	-1	4	-83
CCOc1ccc(N(CC(=O)Nc2c(C)n(C)n(-c3ccccc3)c2=O)S(=O)(=O)c2ccc(F)cc2)cc1	4	0	-2	-4	-4
COc1cc(C2=NOC(C(=O)N3CCN(c4ccc(F)cc4)CC3)C2)cc(OC)c1OC (configuration not stated)	79*	0	-14	.	-79
CCOc1ccc(-c2c(C(=O)N/N=C/c3ccccc3)nnn2-c2nonc2N)cc1	74*	0	-1	1	-74
COc1cc(/C=N/N=C/c2c[nH]c(=O)c(C#N)c2Nc2ccccc2)ccc1O	.	.	0	1	.
CS(=O)Cc1cc(Sc2ccccc2)nc(-c2ccncc2)n1 (configuration not stated)	-17	1	-7	12	17
Cc1ccc(C(=O)N/C(=C/c2cccnc2)C(=O)N2CCCCCC2)cc1	-3	-1	2	3	3
COc1ccc(-c2csc(NC(=O)CCS(=O)(=O)c3ccccc3)n2)c(OC)c1	.	0	-2	-1	.
CC(C)[C@H](NC(=O)c1ccccc1)C(=O)OCC(=O)c1c(N)n(C)c(=O)n(C)c1=O	0	-1	.	-5	0
CCOc1ccc(C(=O)NCC(=O)OCc2cc(C(C)=O)ccc2OC)cc1	71*	-1	0	2	-71
COc1cccc(/C=N/NC(=O)c2[nH]c(C)c(C(=O)N/N=C/c3cccc(OC)c3O)c2C)c1O	125*	-2	-1	-5	-125
O=C(N/N=C/c1cc2c3c(c1O)CCCN3CCC2)c1ccccc1O	140*	3	0	.	-140
COc1ccc(S(N)(=O)=O)cc1C(=O)NNC(=O)c1cccc(S(=O)(=O)N2CCOCC2)c1	-22	-2	.	.	22
Nc1nonc1-n1nnc(C(=O)N/N=C/c2ccccc2Cl)c1CN1CCOCC1	11	-1	-2	50*	-11
Cc1cccc(N2CCN(S(=O)(=O)c3ccc(Cl)nc3)CC2C)c1 (configuration not stated)	-3	1	.	0	3
Cc1cccc(NC(=O)CCS(=O)(=O)c2cc3c(cc2Cl)NC(=O)CO3)c1	5	2	0	-1	-5
COc1cc(/C=C/C(=O)OCC(=O)Nc2ccc(S(=O)(=O)N3CCCC3)cc2)ccc1O	82*	1	-8	2	-82
O=C(COC(=O)c1cc([N+](=O)[O-])ccc1N1CCOCC1)Nc1ncc(Cl)cc1Cl	86*	0	0	9	.
CCSc1ccc2nnc(-c3ccc(F)cc3)n2n1	6	-1	-76*	82*	-6
CCOc1cc(C(=O)Nc2cc(F)ccc2C)ccc1OCC(=O)N1CCOCC1	56	0	.	0	-56
O=C(COc1cccc2cccnc12)N/N=C/c1ccc(O)cc1	4	0	-40	56*	-4
CCOC(=O)c1c(NC(=O)COC(=O)c2ccc(C)s2)sc2c1CC(C)(C)NC2(C)C	0	1	-2	-4	0
SMILES	SR-BI DiI inh	CDK5 inh	GSK3B inh	GSK3 alpha inh	SR-BI DiI-HDL act
COc1ccc(CNC(=O)CS(=O)CC(=O)O)cc1OC (configuration not stated)	-16	1	-2	10	16
Cc1ccc(NC(=O)c2ccc3c(=O)n4c(nc3c2)CCC4)cc1F	51	0	.	0	-51
C/C(=N\Nc1ccc(C(=O)c2c(C)cc3ccccn23)cc1[N+](=O)[O-])c1ccc(O)cc1	.	1	-2	1	.
CCOc1ccc(-n2cc(C(=O)N3CCCCCC3)c3cc(OC)c(OC)cc3c2=O)cc1	75*	-1	.	0	-75
Cc1cc(Cl)ccc1OCCCC(=O)NNC(=O)c1ccccc1O	109*	-2	2	1	-109
CC1CCc2c(sc3nn[nH]c(=O)c23)C1 (configuration not stated)	-22	1	-28	52*	22
COc1ccc(-c2[nH]c(-c3ccc(SC)cc3)nc2SCC(=O)Nc2nccs2)cc1	87*	0	1	1	-87
N#Cc1cc2c(nc1SCC(=O)Nc1sc3c(c1C#N)CCC3)CCCC2	58	1	0	-1	-58
Cc1[nH][nH]c(=O)c1C(c1c(C)[nH][nH]c1=O)c1cn(Cc2ccccc2Cl)c2ccccc12	17	0	-5	.	-17
O=C(O)c1ccc(N/N=C/C=C/c2ccccc2[N+](=O)[O-])cc1	-21	-1	0	-2	21
COc1ccc(/C=C(\C#N)C(=O)N=CN(C)C)cc1	3	1	0	.	-3
O=C(Nc1ccccn1)c1cc2cc([N+](=O)[O-])ccc2s1	56	-2	-1	-2	-56
COc1cc(-c2nc(-c3cccc(C)c3)no2)cc(OC)c1OC	84*	-3	1	0	-84
Nc1c(C(=O)Nc2ccccc2)sc2nc3c(c(-c4ccco4)c12)CCCC3	32	0	-3	11	-32
COc1ccc(-n2cnc3c(cnn3CCC#N)c2=N)cc1	0	1	-2	1	0
Cn1c(N)c(N=O)c(=O)n(C)c1=S	-7	-2	.	.	7
C=CCOc1c(Br)cc(/C=C2\SC(=Nc3ccccc3)NC2=O)cc1OC	72*	-1	-1	-2	-72
CCOc1ccc(/C=C/C(=O)N(CC)CC(=O)Nc2ccc3c(c2)OCCO3)cc1OCC	74*	0	0	-1	-74
COc1cc(NC(C)=O)ccc1NC(=O)c1cc2ccccc2o1	5	1	3	-2	-5
CSc1cccc(NC(=O)/C=C/c2cccc(Cl)c2)c1	75*	-1	0	-2	-75
CC1CC(C)CN(C(=O)c2cccc(N3C(=O)c4ccccc4C3=O)c2)C1 (configuration not stated)	-7	-8	.	2	7
COc1ccc(-c2cc(C(=O)Nc3c(C)n(C)n(-c4ccccc4)c3=O)c3ccccc3n2)cc1OC	92*	0	2	2	-92
O=C(Nc1cccc([N+](=O)[O-])c1)Nc1ccc2c(c1)OCCO2	25	-2	-2	-3	-25
COc1ccc(OC)c(NC(=O)C(CC(C)C)NC(=O)C2CCCCC2)c1 (configuration not stated)	65	0	0	-1	-65
COc1ccc(-c2c(-c3cc(OC)cc(OC)c3)n(C)c3ccc(-c4ccc5cc[nH]c5c4)cc23)cc1	85*	0	.	4	-85
COc1ccc(CCNC(=O)C2CCCN(c3nc4ccccc4s3)C2)cc1OC (configuration not stated)	79*	0	.	18	-79
